# Source: ChEMBL document CHEMBL4330095, “Development of an anti-hepatitis B virus (HBV) agent through the structure-activity relationship of the interferon-like small compound CDM-3008” (Bioorg Med Chem, 2019)
# The source made the active and inactive calls. The rule behind the calls is not given here.
# Legend:
# Hepatitis C virus = experiment: Antiviral activity against HCV infected in human R6FLR-N replicon cells assessed as reduction in viral replication at 30 uM after 3 days by luciferase reporter gene assay; assay type: functional, Hepacivirus hominis; design: scale not given: the % may be the effect or the level left
# Method in brief: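 R6FLR-N replicon cells, 3 × 10⁴ cells/well, grown in DMEM with 10% FBS and 500 μg/ml G418; compound added after 1 day, then 3 days of incubation. Luciferase read by Steady-Glo; percent inhibition at 30 μM expressed against DMSO control, mean of n = 2.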
# [1] = Solubility of the compound by HPLC-UV analysis; assay type: physicochemical
# Method in brief: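 Dissolved compound solution injected into HPLC and peak area read by UV at 254 nm; concentration derived from a previously determined calibration curve.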
# [2] = Cytotoxicity against human […] cells harboring R6FLR-N replicons after 3 days by XTT assay; assay type: cell-based; design: concentration or dose not given beside the values; conditions: 72 h
# Method in brief: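 Replicon cells seeded at 3 × 10⁴ cells/well and exposed to compound for 3 days; viability by XTT. Values given as percent at 30 μM against DMSO control, mean of n = 2.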
# HBV genotype C [3] = experiment: (§1) Antiviral activity against HBV genotype C infected in primary human hepatocytes PXB cells assessed as inhibition of viral DNA level after 14 days by qPCR analysis; assay type: functional, cell-based
# Method in brief: (§2)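 PXB cells (primary human hepatocytes from humanized-liver chimeric mice) in dHCGM, 37 °C, 5% CO2; infected with HBV C_AT at 3 genome equivalents/cell while treated with 0.01–10 μM compound; after 1 day, compound-containing medium exchanged every 3 or 4 days for 14 days. Cellular DNA purified and quantified, HBV DNA by qPCR; mean ± SE, n = 3.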
# Homo sapiens = organism: Homo sapiens; experiment: Induction of IFN-stimulated gene expression response in human JHH7 cells assessed as upregulation of OAS1 mRNA expression at 3 to 30 uM after 3 days by qPCR analysis; assay type: functional, cell-based
# Method in brief: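 JHH-7 hepatoma cells in DMEM with 10% FBS, 37 °C, 5% CO2, exposed to 3 and 30 μM compound for 3 days. Total RNA purified and its concentration measured by UV spectrophotometry before OAS-1 mRNA measurement; mean ± SE, n = 3.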
# [4] = as §1; assay type: functional, cell-based; conditions: Hepatitis B virus, 336 h; method in brief: as §2
# Hepatocyte = experiment: Cytotoxicity against human primary hepatocytes PXB cells assessed as decrease in cell viability by RealTime-Glo MT assay; assay type: cell-based
# Method in brief: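 Viability read by RealTime-Glo MT in HBV C_AT-infected PXB cells (3 genome equivalents/cell) given 0.01–10 μM compound from infection onward, with compound-containing medium exchanged every 3 or 4 days over 14 days; mean ± SE, n = 3.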
# [5] = Half life in mouse liver microsomes at 29 umol/L preincubated for 5 mins followed by NADPH addition measured after 120 mins by HPLC analysis; assay type: ADME, Microsome
# Method in brief: (§3)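 Compound (29 μmol/L, as added) combined with mouse or human liver microsomes (20 mg/mL stock), preincubated 5 min at 37 °C, then NADPH regenerating system added and incubated 0, 30, 60 or 120 min at 37 °C. Aliquots quenched in ice-cold MeOH, internal standard added, centrifuged; remaining compound quantified by HPLC against a calibration curve.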
# [6] = Half life in human liver microsomes at 29 umol/L preincubated for 5 mins followed by NADPH addition measured after 120 mins by HPLC analysis; assay type: ADME, Microsome; method in brief: as §3
# HBV genotype C [7] = experiment: Antiviral activity against HBV genotype C infected in primary human hepatocytes PXB cells assessed as inhibition of viral DNA level at 0.32 to 32 uM incubated for 7 days by qPCR analysis; assay type: functional, cell-based
# Method in brief: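 PXB cells in dHCGM infected with HBV C_AT, 3 genome equivalents/cell; medium exchanged every 3 or 4 days. After 28 days of infection, cells treated with the indicated concentrations for 7 days, pegylated IFNα2a run alongside. Cellular DNA purified and quantified, then HBV DNA measured by qPCR; mean ± SE, n = 3.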
Compound,solubility [1] [µg/mL],half-life at 29 µM [5] [min],half-life at 29 µM [6] [min],Activity (Hepatitis C virus),Activity [2] [%],Activity (HBV genotype C [3]),Activity (Homo sapiens),IC50 [4] [µM],Activity (Hepatocyte),Activity (HBV genotype C [7])
OCc1nnc(-c2cn3c(ccc4c(C(F)(F)F)cc(C(F)(F)F)nc43)n2)o1,,,,12%,-7.4,,,,,
O=C(c1cn2c(ccc3c(C(F)(F)F)cc(C(F)(F)F)nc32)n1)N1CCNCC1,,,,,,Active,,,,
Cc1nnc(-c2cn3c(ccc4c(C(F)(F)F)cc(C(F)(F)F)nc43)n2)o1,,,,89.8%,4.3,,,,,
CCCc1nnc(-c2cn3c(ccc4c(C(F)(F)F)cc(C(F)(F)F)nc43)n2)o1,,,,15.3%,8.5,,,,,
Cl.NCCOc1cc(C(F)(F)F)c2ccc3nc(-c4nnco4)cn3c2n1,19800,,,28.1%,5.7,,Active,10,Non-Toxic,
COCc1nnc(-c2cn3c(ccc4c(C(F)(F)F)cc(C(F)(F)F)nc43)n2)o1,,,,4.8%,-2.5,,,,,

# Now from value to molecule, other results behind:
solubility [1] [µg/mL],half-life at 29 µM [5] [min],half-life at 29 µM [6] [min],Compound,Activity (Hepatitis C virus),Activity [2] [%],Activity (HBV genotype C [3]),Activity (Homo sapiens),IC50 [4] [µM],Activity (Hepatocyte),Activity (HBV genotype C [7])
< 100,,,O=C(Nc1ccncc1)c1cn2c(ccc3c(C(F)(F)F)cc(C(F)(F)F)nc32)n1,40.1%,4.2,,,,,
> 30000,,,Cl.NCCOc1cc(C(F)(F)F)c2ccc3nc(C(=O)Nc4ccncc4)cn3c2n1,78.2%,51.8,inactive,,,,
< 100,,,O=C(Nc1ccccn1)c1cn2c(ccc3c(C(F)(F)F)cc(C(F)(F)F)nc32)n1,2.6%,1.6,,,,,
> 30000,> 120,> 120,Cl.O=C(NC1CCNCC1)c1cn2c(ccc3c(C(F)(F)F)cc(C(F)(F)F)nc32)n1,90.7%,58.6,,inactive,8.4,Non-Toxic,
920,58.2,34.1,FC(F)(F)c1cc(C(F)(F)F)c2ccc3nc(-c4nnco4)cn3c2n1,90.1 - 92.1%,3.1,,Active,,,Active
< 100,,,O=C(Nc1cccnc1)c1cn2c(ccc3c(C(F)(F)F)cc(C(F)(F)F)nc32)n1,63.6%,6.9,,,,,
